Results on 24 compounds are retold here after ChEMBL document CHEMBL4007465, “1,4-Substituted Triazoles as Nonsteroidal Anti-Androgens for Prostate Cancer Treatment” (J Med Chem, 2017).

In data set [1] the target is T1, Androgen receptor (Homo sapiens) (UniProt P10275).
T1 sequence (whole entry): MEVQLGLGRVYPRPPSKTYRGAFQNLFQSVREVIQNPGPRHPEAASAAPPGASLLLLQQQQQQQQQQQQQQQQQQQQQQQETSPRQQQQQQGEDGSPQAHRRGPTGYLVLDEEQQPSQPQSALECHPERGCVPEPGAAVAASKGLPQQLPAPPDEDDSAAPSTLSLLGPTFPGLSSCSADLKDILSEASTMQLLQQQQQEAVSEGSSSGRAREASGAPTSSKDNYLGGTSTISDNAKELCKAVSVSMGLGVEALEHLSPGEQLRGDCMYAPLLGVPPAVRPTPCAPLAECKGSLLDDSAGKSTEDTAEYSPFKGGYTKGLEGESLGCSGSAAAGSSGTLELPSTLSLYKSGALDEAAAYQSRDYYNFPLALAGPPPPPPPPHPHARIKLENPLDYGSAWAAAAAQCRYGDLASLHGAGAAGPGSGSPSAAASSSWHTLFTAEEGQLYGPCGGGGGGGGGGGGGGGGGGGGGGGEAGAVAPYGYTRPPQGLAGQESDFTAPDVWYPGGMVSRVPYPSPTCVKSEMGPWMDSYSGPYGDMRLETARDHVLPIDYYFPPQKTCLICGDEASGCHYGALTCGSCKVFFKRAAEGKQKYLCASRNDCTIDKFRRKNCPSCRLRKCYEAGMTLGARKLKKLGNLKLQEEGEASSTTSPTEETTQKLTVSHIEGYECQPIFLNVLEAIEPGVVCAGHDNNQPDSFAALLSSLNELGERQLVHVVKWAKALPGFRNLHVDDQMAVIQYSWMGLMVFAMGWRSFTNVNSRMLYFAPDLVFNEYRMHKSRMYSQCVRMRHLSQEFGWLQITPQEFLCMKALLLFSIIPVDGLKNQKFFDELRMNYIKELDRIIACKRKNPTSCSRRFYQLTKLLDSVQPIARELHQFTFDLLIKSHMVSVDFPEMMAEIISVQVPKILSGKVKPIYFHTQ
As to the kind of experiment: Antagonist activity at androgen receptor in human LNCAP cells assessed as reduction in PSA mRNA expression at 10 uM after 24 hrs by RT-qPCR analysis relative to control. It counts as cell-based. The procedure, abridged:
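LNCaP cells treated 24 h after seeding with 10 μM compound for 24 h at 37 °C. RNA extracted, cDNA made from equal RNA amounts, then SYBR Green RT-qPCR for PSA. Normalised to 18S rRNA, relative levels by comparative Ct method versus untreated cells. Run in triplicate.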
(In general: In qPCR the cycle at which signal appears reflects the starting amount.)

Data set [2] addresses T1, Androgen receptor (Homo sapiens).
A short description of data set [3]: Antagonist activity at androgen receptor V7 mutant in human CW22Rv1 cells assessed as cell growth inhibition after 72 hrs by SRB assay. It counts as cell-based. On the technique in general: In SRB staining, fixed cells bind dye roughly in proportion to their protein.
Data set [4] deals with Mus musculus. As to the kind of experiment: Toxicity in nude CD1 mouse xenografted with human CW22Rv1 cells assessed as body weight loss at 50 mg/kg administered through oral gavage dosed qd for 5 days a week for 3 weeks. The settings on record: in vivo. The format is organism-based. The procedure, abridged:
(§1)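 Male CD-1 nude (nu/nu) mice, 8 weeks old, given 5 × 10^6 CW22Rv1 cells in saline s.c. in the right flank on day 0. Randomized, 5 per group. From day 1, before tumors were palpable, 50 mg/kg by oral gavage at 10 mL/kg in DMSO/Cremophor/PBS (10/5/85), qdx5/wx3w. Vehicle controls. Tumor volume by caliper as a × b²/2. TVI is the maximum value. Body weight loss monitored.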

Data set [5] is described as follows: Antitumor activity against human CW22Rv1 cells xenografted in nude CD1 mouse assessed as tumor volume inhibition at 50 mg/kg administered through oral gavage dosed qd for 5 days a week measured on day 7. It counts as functional. The gist of the method: as §1
In data set [6] the test system is Mus musculus. The data set can be described thus: Toxicity in nude CD1 mouse xenografted with human CW22Rv1 cells assessed as mortality at 50 mg/kg administered through oral gavage dosed qd for 5 days a week for 3 weeks. The format is organism-based. The settings on record: in vivo. The gist of the method: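 Eight-week-old male CD-1 nude mice, 5 per group, given CW22Rv1 cells (5 × 10^6 in saline) sc in right flank on day 0. From day 1, oral gavage at 50 mg/kg (10 mL/kg) in DMSO/Cremophor/PBS (10/5/85), daily 5 days/week for 3 weeks. Vehicle controls. Toxicity scored as deaths per group, with body weight loss.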
On the technique in general: In xenograft studies the graft and the host belong to different species.

In data set [7] the target is T1, Androgen receptor (Homo sapiens). As to the kind of experiment: Antagonist activity at androgen receptor in human LNCAP cells assessed as cell death after 144 hrs by SRB assay. The format is cell-based. The gist of the method:
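LNCaP cells in RPMI with 10% FBS and 1% glutamine, 5000 cells/well, exposed 24 h after seeding for 144 h to 0.02–20 μM. Read by SRB, OD 490 nm. LC50 is the concentration killing 50% of cells, i.e. treated OD below time-zero OD, per the Monks formula. Octuplicate wells, three independent experiments, mean ± SD.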

The species entered for data set [8] is Homo sapiens. The data set can be described thus: Potency index, ratio of enzalutamide IC50 to compound IC50 for antagonist activity at AR V7 mutant in human CW22Rv1 cells assessed as cell growth inhibition. The format is cell-based. The gist of the method:
(§2)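 CW22Rv1 growth-inhibition assay: cells exposed 24 h after seeding to 0.5–100 μM for 72 h, then counted with a Coulter counter. IC50 is the concentration causing 50% growth inhibition, taken from dose–response curves. Run in triplicate, three independent experiments, mean ± SD. Ratios divide the reference IC50 by the compound IC50.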

For data set [9], the species on record is Homo sapiens. The data set can be described thus: Potency index, ratio of (R)-bicalutamide IC50 to compound IC50 for antagonist activity at AR V7 mutant in human CW22Rv1 cells assessed as cell growth inhibition. The format is cell-based. The gist of the method:
as §2

The test system of data set [10] is Homo sapiens [UNDEFINED MUTATION]. As to the kind of experiment: Antagonist activity at androgen receptor V7 mutant in human CW22Rv1 cells assessed as cell growth inhibition after 144 hrs by SRB assay. The format is cell-based. The procedure, abridged:
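SRB assay on CW22Rv1 cells grown in RPMI 1640 with 10% FBS and 1% glutamine. Cells plated at 1700/well and exposed 24 h after seeding for 144 h to 0.02–20 μM. OD read at 490 nm. GI50 is the concentration giving 50% growth inhibition by the Monks formula relative to time-zero and untreated OD. Octuplicate wells, three independent experiments, mean ± SD.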

Data set [11] shares this test system. As to the kind of experiment: Antagonist activity at androgen receptor V7 mutant in human CW22Rv1 cells assessed as cell death after 144 hrs by SRB assay. The format is cell-based. The gist of the method: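 CW22Rv1 (RPMI 1640, 10% FBS, 1% glutamine) plated at 1700 cells/well; 24 h after seeding, drug exposure 0.02–20 μM for 144 h. Sulforhodamine B read at 490 nm. LC50 = concentration killing 50% of cells, i.e. OD treated below OD at time of drug addition (Monks formula). Octuplicate wells, three independent experiments, mean ± SD.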

The source made the active and inactive calls. No cut-off for these calls is given here.

`N#Cc1ccc(OCc2cn(CC(=O)Nc3ccc(C#N)c(C(F)(F)F)c3)nn2)cc1`: in data set [1], the inhibition worked out at 70%. Besides, in [2], growth was halved (GI50) at 6.42 µM.
As to `CNC(=O)c1ccc(N2C(=S)N(c3ccc(C#N)c(C(F)(F)F)c3)C(=O)C2(C)C)cc1F` [ENZALUTAMIDE], the IC50 in [3] was determined as 35.8 µM. The Activity in the data set with Mus musculus [4] is recorded as 0%; in the data set with Mus musculus [6], “Non-Toxic”. For the same compound, in [5], the “%max” value is 43%.
In the case of `N#Cc1ccc(-n2cc(COc3cccc(C(F)(F)F)c3)nn2)cc1C(F)(F)F`, the inhibition result in data set [1] was “inactive”.
Regarding `N#Cc1ccc(-n2cc(COc3ccc(F)cc3)nn2)cc1C(F)(F)F`, the inhibition in data set [1] was over 65%. It took 19.2 µM to inhibit growth in data set [2] by half (GI50).
For `N#Cc1ccc(-n2cc(COc3ccccc3[N+](=O)[O-])nn2)cc1C(F)(F)F`, the inhibition in data set [1] is over 65%.
The same measure, in the same setting: with `N#Cc1ccc(-n2cc(COc3ccccc3)nn2)cc1C(F)(F)F` the figure was over 65%.
As for `N#Cc1ccc(-n2cc(CSc3ccc(F)cc3)nn2)cc1C(F)(F)F`, the inhibition in data set [1] was over 65%. This compound also registered a GI50 in data set [2] of 16.8 µM.
On to `N#Cc1ccc(-n2cc(-c3cccc(Cl)c3F)nn2)cc1C(F)(F)F`, for which the inhibition entry in data set [1] is “inactive”.
Same read-out and setting: to `N#Cc1ccc(-n2cc(COc3ccc([N+](=O)[O-])cc3)nn2)cc1C(F)(F)F` belongs over 65%.
Same read-out and setting: with `N#Cc1ccc(-n2cc(-c3cccc(C(F)(F)F)c3F)nn2)cc1C(F)(F)F` the entry was “inactive”.
`N#Cc1ccc(-n2cc(COc3ccc(F)c(C(F)(F)F)c3)nn2)cc1C(F)(F)F`: the inhibition entry in data set [1] is “inactive”.
Same read-out and setting: with `N#Cc1ccc(-n2cc(COc3ccc(C(F)(F)F)cc3)nn2)cc1C(F)(F)F` the entry was “inactive”.
Turning to `C[C@](O)(CS(=O)(=O)c1ccc(F)cc1)C(=O)Nc1ccc(C#N)c(C(F)(F)F)c1` [(R)-BICALUTAMIDE], the IC50 in [3] worked out at 31.3 µM.
For the compound `N#Cc1ccc(-n2cc(COc3cccc(C(F)(F)F)c3F)nn2)cc1C(F)(F)F`, the inhibition result in [1] is “inactive”.
Regarding `N#Cc1ccc(OCc2cn(CC(=O)Nc3ccc(Cl)c(C(F)(F)F)c3)nn2)cc1`, the figures for the GI50 in data set [7], in data set [2] and in [10] were 15.7 µM, 5.09 µM and 8.25 µM, respectively. For the same compound, in [1], the inhibition entry is “inactive”. For the same compound, in data set [3], the IC50 was determined as 8.14 µM. Moreover, the results for the Activity in the data set with Mus musculus [4] and with Mus musculus [6] were 0% and “Non-Toxic”, respectively. Moreover, the “%max” value in [5] worked out at 60%. Besides, the Ratio IC50 in the data set listed under Homo sapiens [8] was 4.4; in the data set filed under Homo sapiens [9], 3.8. Also, in data set [11], the LC50 worked out at 23.1 µM.
As to `N#Cc1ccc(OCc2cn(-c3ccc(C#N)c(C(F)(F)F)c3)nn2)cc1`, the inhibition in data set [1] was over 65%.
On the same count and under the same terms, with `N#Cc1ccc(-n2cc(-c3cccc(F)c3F)nn2)cc1C(F)(F)F` the figure was 38%; with `N#Cc1ccc(-n2cc(COc3ccc([N+](=O)[O-])cc3C(F)(F)F)nn2)cc1C(F)(F)F`, “inactive”; with `N#Cc1ccc(NC(=O)Cn2cc(CSc3ccc(F)cc3)nn2)cc1C(F)(F)F`, “inactive”.
On the same count and under the same terms, to `N#Cc1ccccc1OCc1cn(-c2ccc(C#N)c(C(F)(F)F)c2)nn1` belongs over 65%; to `N#Cc1ccc(-n2nnc(COc3ccc([N+](=O)[O-])cc3C(F)(F)F)c2I)cc1C(F)(F)F`, “inactive”.
On the same count and under the same terms, with `O=[N+]([O-])c1ccc(OCc2cn(-c3cccc(C(F)(F)F)c3)nn2)c(C(F)(F)F)c1` the entry was “inactive”; with `N#Cc1ccc(NC(=O)Cn2cc(COc3ccc(F)cc3)nn2)cc1C(F)(F)F`, “inactive”.
Regarding `CC(O)c1c(COc2ccc(C#N)cc2)nnn1-c1ccc(C#N)c(C(F)(F)F)c1` (stereo not given), the inhibition in [1] was over 65%.

By inhibition is commonly meant how much of the control response was suppressed. Usually GI50 stands for the concentration at which growth is held to half of that of the control. As usually defined, the IC50 is the concentration that inhibits the measured activity by half. In general, LC50 refers to the concentration lethal to half of the exposed cells or organisms.
